Source: ChEMBL document CHEMBL1131831, “A rapid method to identify exo-protease inhibitors” (Bioorg Med Chem Lett, 1999)

Tests used:
[1] = substrate: CN(C(=O)[C@@H](CCCCC(=N)N)NC(=O)[C@H](Cc1ccccc1)NC(=O)[C@H]1CCCN1C(=O)OCc1ccccc1)c1ccc(C#C/C=C/c2ccc([N+](=O)[O-])c(O)c2)cc1; test: Proteolysis constant (Km), when mixed with kallikrein enzyme for the conversion of water-soluble compound to fluorescent oil-soluble compound
How it was run: (§1)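 Porcine pancreatic trypsin (type IX), porcine pancreatic kallikrein, bovine spleen cathepsin B and porcine pancreatic elastase, each enzyme added to 12 µM substrate solution over mineral oil, shaken at 37 °C. Buffers: trypsin 10 mM Tris-HCl pH 7.8; kallikrein 50 mM Tris pH 9.0; cathepsin B 100 mM potassium phosphate pH 6.0; elastase 10 mM Tris-HCl pH 7.5. Released fluorophore in the oil is diluted with n-heptane and quantified at 424 nm against oil absorbance at 272 nm.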

[2] = substrate: CC(C)C[C@H](NC(=O)[C@H](N)Cc1ccc(O)cc1)C(=O)N[C@@H](C(=O)N(C)c1ccc(C#C/C=C/c2ccc([N+](=O)[O-])c(O)c2)cc1)C(C)C; test: Proteolysis constant (Km), when mixed with human leukocyte elastase (HLE) enzyme for the conversion of water-soluble compound to fluorescent oil-soluble compound
How it was run: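 Human leukocyte elastase (1 unit = 1.2 µg; releases 1 µmol/min p-nitrophenol from N-t-BOC-L-alanine-p-nitrophenyl ester, pH 6.5, 37 °C) in 50 mM NaOAc, 100 mM NaCl, 8 mM NaN3 pH 6.0. Enzyme mixed with 12 µM substrate in buffer under a trace mineral-oil layer, shaken at 37 °C. Released fluorophore extracted into oil, diluted with n-heptane, quantified by absorbance at 424 nm against oil at 272 nm.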

[3] = substrate: COCCOCCOCCOCCOC(=O)N[C@@H](C)C(=O)N[C@H](C)C(=O)N(C)c1ccc(C#C/C=C/c2ccc([N+](=O)[O-])c(O)c2)cc1; test: Proteolysis constant (Km), when mixed with elastase enzyme for the conversion of water-soluble compound to fluorescent oil-soluble compound; how it was run: as §1
[4] = substrate: CC[C@@H](C)[C@@H](NC(=O)OCc1ccccc1)C(=O)N1CCC[C@H]1C(=O)N[C@H](CCCCC(=N)N)C(=O)N(C)c1ccc(C#C/C=C/c2ccc([N+](=O)[O-])c(O)c2)cc1; test: Proteolysis constant (Km), when mixed with trypsin enzyme for the conversion of water-soluble compound to fluorescent oil-soluble compound; settings: Sus scrofa; how it was run: as §1

B1: Kallikrein 1 (Sus scrofa), O97506 (protein)
chain: MEVIVLFRIISFRQAVYFMCLFAAVSCGCLPQLHKNTFFRGGDVSAMYTPSARHCQMMCTFHPRCLLFSFLPADSTSVTDKRFGCFLKDSVTGMLPRVLRENAISGHSLKQCGHQIRACHRDIYKGIDMRGVNFNVSKVKTVEECQERCTNSIHCLFFTYATQAFNNAEYRNNCLLKHSPGGTPTSIKVLANVESGFSLKPCADSEIGCHMDIFQHLAFSDVDVARVIAPDAFVCRTICTYHPNCLFFTFYTNAWKIESQRNVCFLKTSHSGTPSFPTPQENAISGYSLLTCKQTLPEPCHSKIYSEVDFEGEELNVTFVQGANLCQETCTKTIRCQFFTYSLHPEDCRGEKCKCSLRLSSDGSPTKITHGMRASSGYSLRLCRSGDHSACATKANTRIVGGTDSFLGEWPWQVSLQAKLRAQNHLCGGSIIGHQWVLTAAHCFDGLSLPDIWRIYGGILNISEITKETPFSQVKEIIIHQNYKILESGHDIALLKLETPLNYTDFQKPICLPSRDDTNVVYTNCWVTGWGFTEEKGEIQNILQKVNIPLVSNEECQKSYRDHKISKQMICAGYKEGGKDACKGESGGPLVCKYNGIWHLVGTTSWGEGCARREQPGVYTKVIEYMDWILEKTQDDDGQSWMK
- Km [1]: 92.2 µM

B2: Neutrophil elastase (Homo sapiens), P08246 (protein)
chain: MTLGRRLACLFLACVLPALLLGGTALASEIVGGRRARPHAWPFMVSLQLRGGHFCGATLIAPNFVMSAAHCVANVNVRAVRVVLGAHNLSRREPTRQVFAVQRIFENGYDPVNLLNDIVILQLNGSATINANVQVAQLPAQGRRLGNGVQCLAMGWGLLGRNRGIASVLQELNVTVVTSLCRRSNVCTLVRGRQAGVCFGDSGSPLVCNGLIHGIASFVRGGCASGLYPDAFAPVAQFVNWIDSIIQRSEDNPCPHPRDPDPASRTH
- Km [2]: 16.1 µM

B3: Chymotrypsin-like elastase family member 2A (Sus scrofa), P08419 (protein)
chain: MIRALLLSTLVAGALSCGLPANLPQLPRVVGGEDARPNSWPWQVSLQYDSSGQWRHTCGGTLVDQSWVLTAAHCISSSRTYRVVLGRHSLSTNEPGSLAVKVSKLVVHQDWNSNQLSNGNDIALLKLASPVSLTDKIQLGCLPAAGTILPNNYVCYVTGWGRLQTNGASPDILQQGQLLVVDYATCSKPGWWGSTVKTNMICAGGDGIISSCNGDSGGPLNCQGANGQWQVHGIVSFGSSLGCNYYHKPSVFTRVSNYIDWINSVIANN
- Km [3]: 325 µM

B4: Trypsin (Sus scrofa), P00761 (protein)
chain: FPTDDDDKIVGGYTCAANSIPYQVSLNSGSHFCGGSLINSQWVVSAAHCYKSRIQVRLGEHNIDVLEGNEQFINAAKIITHPNFNGNTLDNDIMLIKLSSPATLNSRVATVSLPRSCAAAGTECLISGWGNTKSSGSSYPSLLQCLKAPVLSDSSCKSSYPGQITGNMICVGFLEGGKDSCQGDSGGPVVCNGQLQGIVSWGYGCAQKNKPGVYTKVCNYVNWIQQTIAAN
- Km [4]: 97 µM
